Experimental findings from ChEMBL document CHEMBL4350976, “Sequence modification of heptapeptide selected by phage display as homing device for HT-29 colon cancer cells to improve the anti-tumour activity of drug delivery systems” (Eur J Med Chem, 2019) are described below.

The structures appear in SMILES notation. Where a SMILES comes first, the peptide text is derived from it. The star is where a group is joined. X1 = COc1cccc2c1C(=O)c1c(O)c3c(c(O)c1C2=O)C[C@@](O)(/C(C)=N/OCC(=O)*)C[C@@H]3O[C@H]1C[C@H](N)[C@H](O)[C@H](C)O1

A short description of series [1]: Retention time of the compound using 0.1% TFA in water and 0.1% TFA in acetonitrile-water (80:20 v/v) as eluents by RP-HPLC analysis. The series is classed as physicochemical. In outline:
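Analytical RP-HPLC. Eluent A was 0.1% TFA in water and eluent B was 0.1% TFA in acetonitrile-water (80:20, v/v). Gradient: 0% B held to 5 min, then to 90% B at 50 min. Flow 1 mL/min, detection at 220 nm. The column was a Phenomenex Aeris Peptide XB-C18 (250×4.6 mm, 3.6 μm) or a Nucleosil C18 (5 μm, 100 Å, 250×4.6 mm), depending on the conjugate series.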

In the next series the test system is HT-29. Kind of series: Cytostatic activity against human HT-29 cells preincubated for 24 hrs under serum free condition followed by compound washout and further incubation for 48 hrs in presence of serum by MTT assay. The series is classed as functional, cell-based. In outline: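 HT-29 cells were exposed to the compound for 24 h, washed, and kept a further 48 h. Viability was read by MTT. Absorbances were normalized to untreated controls and fitted by nonlinear regression to dose-response curves to give IC50.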
On the technique in general: Formazan colour is commonly taken as a measure of viable cells.

With `COc1cccc2c1C(=O)c1c(O)c3c(c(O)c1C2=O)C[C@@](O)(/C(C)=N/OCC(=O)N[C@@H](CC(C)C)C(=O)N[C@@H](CCCNC(=N)N)C(=O)N[C@@H](CCCNC(=N)N)C(=O)N[C@@H](Cc1ccc(O)cc1)C(=O)N[C@H](C(=O)N[C@@H](Cc1cnc[nH]1)C(=O)N[C@@H](CC(C)C)C(=O)N[C@@H](CC(C)C)C(=O)N[C@@H](Cc1ccc(O)cc1)C(=O)N[C@@H](C)C(=O)N[C@H](C(N)=O)[C@@H](C)O)C(C)C)C[C@@H]3O[C@H]1C[C@H](N)[C@H](O)[C@H](C)O1` (X1-LRRYVHLLYAT-NH2), the Retention time in series [1] was in the range of 31.1 to 33.1 min. Besides, in the series with HT-29, the IC50 (as a rule, the midpoint of a concentration-inhibition curve) was determined as 7.5 µM. `COc1cccc2c1C(=O)c1c(O)c3c(c(O)c1C2=O)C[C@@](O)(/C(C)=N/OCC(=O)N[C@@H](CC(C)C)C(=O)N[C@@H](CCCNC(=N)N)C(=O)N[C@@H](CCCNC(=N)N)C(=O)N[C@@H](Cc1ccc(O)cc1)C(=O)N[C@H](C(=O)N[C@@H](Cc1cnc[nH]1)C(=O)N[C@@H](CC(C)C)C(=O)N[C@@H](Cc1ccccc1)C(=O)N[C@@H](Cc1ccc(O)cc1)C(=O)N[C@@H](CC(N)=O)C(=O)N[C@H](C(N)=O)[C@@H](C)O)C(C)C)C[C@@H]3O[C@H]1C[C@H](N)[C@H](O)[C@H](C)O1` (X1-LRRYVHLFYNT-NH2) yielded a Retention_time in series [1] of 31.8 min. In the series on HT-29, the IC50 was 15.4 µM. The molecule `COc1cccc2c1C(=O)c1c(O)c3c(c(O)c1C2=O)C[C@@](O)(/C(C)=N/OCC(=O)N[C@@H](CC(C)C)C(=O)N[C@@H](CCCNC(=N)N)C(=O)N[C@@H](CCCNC(=N)N)C(=O)N[C@@H](Cc1ccc(O)cc1)C(=O)N[C@H](C(=O)N[C@@H](Cc1cnc[nH]1)C(=O)N[C@@H](CC(C)C)C(=O)N[C@@H](Cc1ccccc1)C(=O)N[C@@H](Cc1ccc(O)cc1)C(=O)N[C@@H](CCCCN)C(=O)N[C@H](C(N)=O)[C@@H](C)O)C(C)C)C[C@@H]3O[C@H]1C[C@H](N)[C@H](O)[C@H](C)O1` (X1-LRRYVHLFYKT-NH2) gave a Retention time in series [1] of 30.5 to 32 min. For the same molecule, in the series with HT-29, the IC50 was determined as 11.5 µM. The matching figures for `COc1cccc2c1C(=O)c1c(O)c3c(c(O)c1C2=O)C[C@@](O)(/C(C)=N/OCC(=O)N[C@@H](CC(C)C)C(=O)N[C@@H](CCCNC(=N)N)C(=O)N[C@@H](CCCNC(=N)N)C(=O)N[C@@H](Cc1ccc(O)cc1)C(=O)N[C@H](C(=O)N[C@@H](Cc1cnc[nH]1)C(=O)N[C@@H](CC(C)C)C(=O)N[C@@H](Cc1ccc(O)cc1)C(=O)N[C@@H](Cc1ccc(O)cc1)C(=O)N[C@@H](C)C(=O)N[C@H](C(N)=O)[C@@H](C)O)C(C)C)C[C@@H]3O[C@H]1C[C@H](N)[C@H](O)[C@H](C)O1` (X1-LRRYVHLYYAT-NH2): 30.8 to 31.7 min and 38.4 µM. On to `COc1cccc2c1C(=O)c1c(O)c3c(c(O)c1C2=O)C[C@@](O)(/C(C)=N/OCC(=O)N[C@@H](CC(C)C)C(=O)N[C@@H](CCCNC(=N)N)C(=O)N[C@@H](CCCNC(=N)N)C(=O)N[C@@H](Cc1ccc(O)cc1)C(=O)N[C@H](C(=O)N[C@@H](Cc1cnc[nH]1)C(=O)N[C@@H](CC(C)C)C(=O)N[C@@H](Cc1ccccc1)C(=O)N[C@@H](Cc1ccc(O)cc1)C(=O)N[C@@H](CO)C(=O)N[C@H](C(N)=O)[C@@H](C)O)C(C)C)C[C@@H]3O[C@H]1C[C@H](N)[C@H](O)[C@H](C)O1` (X1-LRRYVHLFYST-NH2), for which the Retention time in series [1] lay in the range of 32.1 to 32.9 min. For the same molecule, the IC50 in the series on HT-29 was 17.7 µM. `COc1cccc2c1C(=O)c1c(O)c3c(c(O)c1C2=O)C[C@@](O)(/C(C)=N/OCC(=O)N[C@@H](CC(C)C)C(=O)N[C@@H](CCCNC(=N)N)C(=O)N[C@@H](CCCNC(=N)N)C(=O)N[C@@H](Cc1ccc(O)cc1)C(=O)N[C@H](C(=O)N[C@@H](Cc1cnc[nH]1)C(=O)N[C@@H](CC(C)C)C(=O)N[C@@H](Cc1ccccc1)C(=O)N[C@@H](Cc1ccc(O)cc1)C(=O)N1CCC[C@H]1C(=O)N[C@H](C(N)=O)[C@@H](C)O)C(C)C)C[C@@H]3O[C@H]1C[C@H](N)[C@H](O)[C@H](C)O1` (X1-LRRYVHLFYPT-NH2): the Retention_time in series [1] was determined as 31.6 min. The IC50 in the series with HT-29 amounted to 10.9 µM. Molecule `COc1cccc2c1C(=O)c1c(O)c3c(c(O)c1C2=O)C[C@@](O)(/C(C)=N/OCC(=O)N[C@@H](CC(C)C)C(=O)N[C@@H](CCCNC(=N)N)C(=O)N[C@@H](CCCNC(=N)N)C(=O)N[C@@H](Cc1ccc(O)cc1)C(=O)N[C@H](C(=O)N[C@@H](Cc1cnc[nH]1)C(=O)N[C@@H](CC(C)C)C(=O)N[C@@H](CC(N)=O)C(=O)N[C@@H](Cc1ccc(O)cc1)C(=O)N[C@@H](C)C(=O)N[C@H](C(N)=O)[C@@H](C)O)C(C)C)C[C@@H]3O[C@H]1C[C@H](N)[C@H](O)[C@H](C)O1` (X1-LRRYVHLNYAT-NH2) showed a Retention time in series [1] of 29 to 30.8 min. Also, in the series with HT-29, the 50% inhibitory concentration (IC50) came to 28 µM. For `COc1cccc2c1C(=O)c1c(O)c3c(c(O)c1C2=O)C[C@@](O)(/C(C)=N/OCC(=O)N[C@@H](CC(C)C)C(=O)N[C@@H](CCCNC(=N)N)C(=O)N[C@@H](CCCNC(=N)N)C(=O)N[C@@H](Cc1ccc(O)cc1)C(=O)N[C@H](C(=O)N[C@@H](Cc1cnc[nH]1)C(=O)N[C@@H](CC(C)C)C(=O)N[C@@H](CCCCN)C(=O)N[C@@H](Cc1ccc(O)cc1)C(=O)N[C@@H](C)C(=O)N[C@H](C(N)=O)[C@@H](C)O)C(C)C)C[C@@H]3O[C@H]1C[C@H](N)[C@H](O)[C@H](C)O1` (X1-LRRYVHLKYAT-NH2), in that order: 28.2 to 30.1 min and 50.3 µM. The molecule `COc1cccc2c1C(=O)c1c(O)c3c(c(O)c1C2=O)C[C@@](O)(/C(C)=N/OCC(=O)N[C@H](C(=O)N[C@@H](Cc1cnc[nH]1)C(=O)N[C@@H](CC(C)C)C(=O)NCC(=O)N[C@@H](Cc1ccc(O)cc1)C(=O)N[C@@H](C)C(=O)N[C@H](C(N)=O)[C@@H](C)O)C(C)C)C[C@@H]3O[C@H]1C[C@H](N)[C@H](O)[C@H](C)O1` (X1-VHLGYAT-NH2) showed a Retention_time in series [1] of 26.1 min. As for `COc1cccc2c1C(=O)c1c(O)c3c(c(O)c1C2=O)C[C@@](O)(/C(C)=N/OCC(=O)N[C@@H](CC(C)C)C(=O)N[C@@H](CCCNC(=N)N)C(=O)N[C@@H](CCCNC(=N)N)C(=O)N[C@@H](Cc1ccc(O)cc1)C(=O)N[C@H](C(=O)N[C@@H](Cc1cnc[nH]1)C(=O)N[C@@H](CC(C)C)C(=O)N[C@@H](CCC(=O)O)C(=O)N[C@@H](Cc1ccc(O)cc1)C(=O)N[C@@H](C)C(=O)N[C@H](C(N)=O)[C@@H](C)O)C(C)C)C[C@@H]3O[C@H]1C[C@H](N)[C@H](O)[C@H](C)O1` (X1-LRRYVHLEYAT-NH2), the Retention time in series [1] fell in the range of 29.3 to 31.2 min. Also, the IC50 in the series with HT-29 stood at 29.5 µM. The matching figures for `COc1cccc2c1C(=O)c1c(O)c3c(c(O)c1C2=O)C[C@@](O)(/C(C)=N/OCC(=O)N[C@@H](CC(C)C)C(=O)N[C@@H](CCCNC(=N)N)C(=O)N[C@@H](CCCNC(=N)N)C(=O)N[C@@H](Cc1ccc(O)cc1)C(=O)N[C@H](C(=O)N[C@@H](Cc1cnc[nH]1)C(=O)N[C@@H](CC(C)C)C(=O)N[C@@H](Cc1ccccc1)C(=O)N[C@@H](Cc1ccc(O)cc1)C(=O)N[C@@H](CCC(=O)O)C(=O)N[C@H](C(N)=O)[C@@H](C)O)C(C)C)C[C@@H]3O[C@H]1C[C@H](N)[C@H](O)[C@H](C)O1` (X1-LRRYVHLFYET-NH2): 31.9 to 33.1 min and 54.3 µM.
